“And” between values parts separate entries of the source, which are not always exact repeats. Equal values may be shown once.
Test system: Fibroblast
Test: Multiplex assay against human fibroblast
Format: toxicity, cell-based
Conditions: number of replicates 2
Procedure, shortened: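 At seeding, live cells were stained with Hoechst33342, BioTracker Green Microtubule Cytoskeleton Dye, MitoTracker Red and Annexin V Alexa Fluor 680. After compound addition they were imaged on a CQ1 microscope at 37°C and 5% CO2, and CellPathfinder machine-learning gating sorted them into Hoechst high-intensity objects or normal cells, with normal cells further split into healthy, pyknosed or fragmented nuclei and pyknosed cells into mitotic or apoptotic. Tubulin, mitochondrial-mass and membrane-permeability phenotypes are given as per cents of cells with healthy nuclei.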

[1] = 12 h, 1 µM, compound concentration 1 uM
[2] = 12 h, 10 µM, compound concentration 10 uM
[3] = 24 h, 1 µM, compound concentration 1 uM
[4] = 24 h, 10 µM, compound concentration 10 uM
[5] = 48 h, 1 µM, compound concentration 1 uM
[6] = 48 h, 10 µM, compound concentration 10 uM
[7] = 12 h, 0 µM, compound concentration 0 uM
[8] = 24 h, 0 µM, compound concentration 0 uM
[9] = 48 h, 0 µM, compound concentration 0 uM

c1ccc2c(-c3coc4cc(-c5ccc(N6CCNCC6)cc5)cnc34)ccnc2c1
Population Apoptotic (%) [1]: 33% and 46% | Population Fragmented Nuclei (%) [1]: 18% | Population Healthy Nuclei (%) [1]: 69% and 66% | Population Hoechst High Intensity Objects (%) [1]: 0% | Population Mitochondria Different-Phenotype (%) [1]: 0% and 2% | Population Mitotic Cells (%) [1]: 66% and 53% | Population Normal (%) [1]: 100% | Population Pyknosed Nuclei (%) [1]: 16% and 14% | Population Tubulin-Different-Phenotype (%) [1]: 10% and 15% | Total Cell Count [1]: 182 and 274 | Population Apoptotic (%) [2]: 68% and 73% | Population Fragmented Nuclei (%) [2]: 15% and 7% | Population Hoechst High Intensity Objects (%) [2]: 0% | Population Mitochondria Different-Phenotype (%) [2]: 8% and 0% | Population Mitotic Cells (%) [2]: 31% and 26% | Population Normal (%) [2]: 100% and 98% | Population Pyknosed Nuclei (%) [2]: 52% and 91% | Population Tubulin-Different-Phenotype (%) [2]: 35% and 100% | Total Cell Count [2]: 223 and 162 | Population Apoptotic (%) [3]: 44% and 60% | Population Healthy Nuclei (%) [3]: 73% and 71% | Population Hoechst High Intensity Objects (%) [3]: 0% | Population Mitochondria Different-Phenotype (%) [3]: 0% and 2% | Population Mitotic Cells (%) [3]: 56% and 40% | Population Normal (%) [3]: 100% | Population Pyknosed Nuclei (%) [3]: 12% and 11% | Population Tubulin-Different-Phenotype (%) [3]: 15% and 9% | Total Cell Count [3]: 195 and 271 | Population Apoptotic (%) [4]: 77% and 80% | Population Fragmented Nuclei (%) [4]: 9% | Population Hoechst High Intensity Objects (%) [4]: 0% | Population Mitotic Cells (%) [4]: 22% and 19% | Population Normal (%) [4]: 98% and 100% | Population Pyknosed Nuclei (%) [4]: 83% and 66% | Population Tubulin-Different-Phenotype (%) [4]: 80% and 50% | Total Cell Count [4]: 163 and 202 | Population Apoptotic (%) [5]: 53% and 48% | Population Fragmented Nuclei (%) [5]: 16% and 27% | Population Healthy Nuclei (%) [5]: 76% and 63% | Population Mitochondria Different-Phenotype (%) [5]: 0% | Population Mitotic Cells (%) [5]: 46% and 51% | Population Normal (%) [5]: 100% and 99% | Population Pyknosed Nuclei (%) [5]: 6% and 8% | Population Tubulin-Different-Phenotype (%) [5]: 10% and 11% | Total Cell Count [5]: 208 and 323 | Population Apoptotic (%) [6]: 84% and 91% | Population Fragmented Nuclei (%) [6]: 21% | Population Healthy Nuclei (%) [6]: 28% and 18% | Population Hoechst High Intensity Objects (%) [6]: 0% | Population Mitochondria Different-Phenotype (%) [6]: 2% and 7% | Population Mitotic Cells (%) [6]: 8% | Population Normal (%) [6]: 99% | Population Pyknosed Nuclei (%) [6]: 50% and 63% | Population Tubulin-Different-Phenotype (%) [6]: 44% and 38% | Total Cell Count [6]: 171 and 210

COc1cc(C(N)=O)ccc1Nc1ncc2c(n1)N(CCC(C)C)[C@H](C)C(=O)N2C
Population Apoptotic (%) [7]: 87% and 56% | Population Fragmented Nuclei (%) [7]: 48% and 61% | Population Healthy Nuclei (%) [7]: 41% and 32% | Population Hoechst High Intensity Objects (%) [7]: 0% | Population Mitochondria Different-Phenotype (%) [7]: 0% and 3% | Population Normal (%) [7]: 100% | Population Pyknosed Nuclei (%) [7]: 9% and 5% | Population Tubulin-Different-Phenotype (%) [7]: 79% and 61% | Total Cell Count [7]: 166 and 267 | Population Apoptotic (%) [1]: 56% and 34% | Population Fragmented Nuclei (%) [1]: 17% and 20% | Population Healthy Nuclei (%) [1]: 57% and 64% | Population Hoechst High Intensity Objects (%) [1]: 0% | Population Membrane Permeable-Phenotype (%) [1]: 7% and 15% | Population Mitochondria Different-Phenotype (%) [1]: 0% and 2% | Population Mitotic Cells (%) [1]: 43% and 65% | Population Normal (%) [1]: 99% and 100% | Population Pyknosed Nuclei (%) [1]: 25% and 15% | Population Tubulin-Different-Phenotype (%) [1]: 22% and 28% | Total Cell Count [1]: 148 and 165 | Population Apoptotic (%) [8]: 80% and 69% | Population Fragmented Nuclei (%) [8]: 54% and 72% | Population Healthy Nuclei (%) [8]: 29% and 21% | Population Hoechst High Intensity Objects (%) [8]: 0% | Population Membrane Permeable-Phenotype (%) [8]: 17% and 9% | Population Mitochondria Different-Phenotype (%) [8]: 4% and 7% | Population Mitotic Cells (%) [8]: 19% and 30% | Population Normal (%) [8]: 100% | Population Tubulin-Different-Phenotype (%) [8]: 78% and 65% | Total Cell Count [8]: 162 and 237 | Population Apoptotic (%) [3]: 54% and 61% | Population Fragmented Nuclei (%) [3]: 13% and 27% | Population Healthy Nuclei (%) [3]: 65% and 56% | Population Hoechst High Intensity Objects (%) [3]: 0% | Population Membrane Permeable-Phenotype (%) [3]: 10% and 5% | Population Mitochondria Different-Phenotype (%) [3]: 0% | Population Mitotic Cells (%) [3]: 45% and 38% | Population Normal (%) [3]: 100% | Population Pyknosed Nuclei (%) [3]: 20% and 15% | Population Tubulin-Different-Phenotype (%) [3]: 10% and 14% | Total Cell Count [3]: 152 and 166 | Population Apoptotic (%) [9]: 82% and 80% | Population Fragmented Nuclei (%) [9]: 64% and 84% | Population Healthy Nuclei (%) [9]: 21% and 9% | Population Hoechst High Intensity Objects (%) [9]: 0% | Population Membrane Permeable-Phenotype (%) [9]: 18% and 8% | Population Mitochondria Different-Phenotype (%) [9]: 0% and 8% | Population Mitotic Cells (%) [9]: 17% and 20% | Population Normal (%) [9]: 100% | Population Pyknosed Nuclei (%) [9]: 13% and 6% | Population Tubulin-Different-Phenotype (%) [9]: 64% and 56% | Total Cell Count [9]: 171 and 241 | Population Apoptotic (%) [5]: 68% and 46% | Population Fragmented Nuclei (%) [5]: 18% and 25% | Population Healthy Nuclei (%) [5]: 66% | Population Hoechst High Intensity Objects (%) [5]: 0% | Population Membrane Permeable-Phenotype (%) [5]: 9% and 11% | Population Mitochondria Different-Phenotype (%) [5]: 0% | Population Mitotic Cells (%) [5]: 32% and 53% | Population Normal (%) [5]: 100% | Population Pyknosed Nuclei (%) [5]: 15% and 8% | Population Tubulin-Different-Phenotype (%) [5]: 8% and 10% | Total Cell Count [5]: 161 and 162

From ChEMBL document CHEMBL5303300, “EUbOPEN Chemogenomics Library - Multiplex” (2023)
